Results published in article PMC4971946 (Pharmacognosy Magazine, 2016).
pIC50: −log10 of the molar value.

Target: rat intestinal sucrase (Rattus norvegicus, UniProt P23739)
Test: Assay of sucrase inhibitory activity
Format: biochemical
Summary of the method: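 Rat intestinal sucrase-isomaltase prepared by Dahlqvist's method. Enzyme preincubated 10 min at 37°C with test sample (25–200 µg/ml, maleate buffer pH 6.0); reaction started with 60 mM sucrose solution, stopped after 30 min with 3,5-dinitrosalicylic acid reagent, boiled 5 min, A540 read. % inhibition relative to untreated-enzyme control lacking sample; three experiments.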

Chain of rat intestinal sucrase (P23739 whole entry): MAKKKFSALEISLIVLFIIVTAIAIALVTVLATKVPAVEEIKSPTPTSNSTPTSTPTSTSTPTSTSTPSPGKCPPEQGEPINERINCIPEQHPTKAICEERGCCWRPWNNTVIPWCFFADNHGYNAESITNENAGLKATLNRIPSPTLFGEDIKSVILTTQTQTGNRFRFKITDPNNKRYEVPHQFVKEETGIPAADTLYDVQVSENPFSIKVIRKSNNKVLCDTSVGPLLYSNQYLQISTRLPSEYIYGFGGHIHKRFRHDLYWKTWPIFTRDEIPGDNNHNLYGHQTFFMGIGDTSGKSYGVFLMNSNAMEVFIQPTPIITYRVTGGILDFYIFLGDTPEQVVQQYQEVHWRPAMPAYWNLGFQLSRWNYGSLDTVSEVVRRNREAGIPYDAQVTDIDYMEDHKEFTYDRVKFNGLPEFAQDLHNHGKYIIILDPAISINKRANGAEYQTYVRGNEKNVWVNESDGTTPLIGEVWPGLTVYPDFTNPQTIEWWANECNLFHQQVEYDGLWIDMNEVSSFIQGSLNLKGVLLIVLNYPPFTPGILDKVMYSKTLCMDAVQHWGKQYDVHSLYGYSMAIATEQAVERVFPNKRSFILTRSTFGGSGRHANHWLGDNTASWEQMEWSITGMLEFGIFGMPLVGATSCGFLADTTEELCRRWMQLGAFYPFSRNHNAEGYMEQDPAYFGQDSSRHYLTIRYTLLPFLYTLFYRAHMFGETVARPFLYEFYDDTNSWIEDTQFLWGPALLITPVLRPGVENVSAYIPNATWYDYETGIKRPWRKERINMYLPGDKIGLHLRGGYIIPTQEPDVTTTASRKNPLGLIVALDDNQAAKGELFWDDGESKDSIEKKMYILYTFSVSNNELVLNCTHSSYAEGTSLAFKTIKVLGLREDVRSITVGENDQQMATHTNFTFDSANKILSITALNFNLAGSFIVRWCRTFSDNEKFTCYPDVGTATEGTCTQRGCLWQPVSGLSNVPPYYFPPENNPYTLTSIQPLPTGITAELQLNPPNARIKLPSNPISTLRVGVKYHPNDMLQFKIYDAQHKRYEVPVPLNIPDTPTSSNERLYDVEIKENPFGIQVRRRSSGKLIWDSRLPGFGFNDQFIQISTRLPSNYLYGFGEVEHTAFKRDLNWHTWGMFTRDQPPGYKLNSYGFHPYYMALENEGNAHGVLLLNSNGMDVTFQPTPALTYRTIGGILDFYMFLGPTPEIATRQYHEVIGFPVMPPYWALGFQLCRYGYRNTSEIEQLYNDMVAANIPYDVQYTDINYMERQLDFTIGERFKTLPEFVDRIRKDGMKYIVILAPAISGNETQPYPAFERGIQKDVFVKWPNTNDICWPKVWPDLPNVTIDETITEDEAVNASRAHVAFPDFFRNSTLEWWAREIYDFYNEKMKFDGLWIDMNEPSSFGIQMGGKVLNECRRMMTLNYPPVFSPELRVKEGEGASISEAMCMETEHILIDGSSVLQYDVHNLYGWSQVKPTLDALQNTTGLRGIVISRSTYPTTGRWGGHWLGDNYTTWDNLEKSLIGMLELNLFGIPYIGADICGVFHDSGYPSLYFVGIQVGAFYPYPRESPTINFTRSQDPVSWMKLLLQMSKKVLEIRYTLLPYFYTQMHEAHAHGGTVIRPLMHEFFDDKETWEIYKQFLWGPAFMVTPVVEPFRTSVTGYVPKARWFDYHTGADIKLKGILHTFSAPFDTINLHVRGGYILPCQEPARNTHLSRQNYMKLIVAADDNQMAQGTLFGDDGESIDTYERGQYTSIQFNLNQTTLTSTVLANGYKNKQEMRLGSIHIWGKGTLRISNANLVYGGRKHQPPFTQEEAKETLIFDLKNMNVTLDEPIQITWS

SMILES | pIC50 | sucrase inhibitory activity IC50 (rat intestinal sucrase, in vitro) [µg/mL]
O=C1OC[C@H]2OC(=O)c3cc(O)c(O)c(O)c3-c3c(O)c(O)c(O)c4c3C(=O)O[C@H]([C@H]3OC(=O)c5c-4c(O)c(O)c(O)c5[C@H]3O)[C@@H]2OC(=O)c2cc(O)c(O)c(O)c2-c2c1cc(O)c(O)c2O [Compound 4, castalagin] | 3.83 | 
O=C1O[C@H]2[C@H](O)[C@@H](CO)OC(O)[C@@H]2OC(=O)c2cc(O)c(O)c(O)c2-c2c1cc(O)c(O)c2O (stereo partly drawn) [Compound 2, 2,3-hexahydroxydiphenoyl-(α/β)-D-^4C1-glucopyranose] |  | 195.62
O=c1c(O[C@@H]2O[C@@H](CO)[C@H](O)[C@H]2O)c(-c2ccc(O)c(O)c2)oc2cc(O)cc(O)c12 [Compound 3, avicularin] | 3.66 | 
O=c1c(O[C@@H]2O[C@H](CO)[C@@H](O)[C@H](O)[C@H]2O)c(-c2ccc(O)c(O)c2)oc2cc(O)cc(O)c12 [Compound 5, quercetin-3-O-glucoside] | 3.71 | 
